From ChEMBL document CHEMBL3588757, “Structure-based design, synthesis and biological testing of piperazine-linked bis-epipodophyllotoxin etoposide analogs” (Bioorg Med Chem, 2015)

Experiments:
Format in all cases: functional
HL-60(TB) [1] = assay: Cytotoxicity against human HL-60(TB) cells assessed as cell growth at 0.5 uM by SRB assay; details: read-out: Activity
Summary of the method: (§1)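 Measured in the NCI-60 human tumour cell line panel using five-dose testing. Growth was recorded at each dose for each cell line, and a GI50 was derived for each line.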

A498 = assay: Cytotoxicity against human A498 cells assessed as cell growth at 0.005 uM by SRB assay; details: read-out: Activity
UO-31 [2] = assay: Cytotoxicity against human UO31 cells assessed as cell growth at 0.005 uM by SRB assay; details: read-out: Activity
HOP-92 = assay: Cytotoxicity against human HOP92 cells assessed as cell growth at 5 uM by SRB assay; details: read-out: Activity; summary of the method: as §1
NCI-H226 = assay: Cytotoxicity against human NCI-H226 cells assessed as cell growth at 50 uM by SRB assay; details: read-out: Activity
TK-10 [3] = assay: Cytotoxicity against human TK10 cells assessed as cell growth at 0.5 uM by SRB assay; details: read-out: Activity
CAKI-1 = assay: Cytotoxicity against human Caki1 cells assessed as cell growth at 50 uM by SRB assay; details: read-out: Activity
HL-60(TB) [4] = assay: Cytotoxicity against human HL-60(TB) cells by SRB assay; summary of the method: as §1
NCI-H522 = assay: Cytotoxicity against human NCI-H522 cells by SRB assay
Summary of the method: (§2)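 NCI-60 panel screen; 5-dose testing giving GI50 per cell line, plus a single 10 µM one-dose test. Method details not given beyond the NCI screen.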

M14 [5] = assay: Cytotoxicity against human M14 cells assessed as cell growth at 0.005 uM by SRB assay; details: read-out: Activity
SW-620 [6] = assay: Cytotoxicity against human SW620 cells assessed as cell growth at 0.5 uM by SRB assay; details: read-out: Activity
SK-OV-3 = assay: Cytotoxicity against human SKOV3 cells assessed as cell growth at 0.5 uM by SRB assay; details: read-out: Activity
SF-539 = assay: Cytotoxicity against human SF539 cells assessed as cell growth at 0.05 uM by SRB assay; details: read-out: Activity
BT-549 = assay: Cytotoxicity against human BT549 cells assessed as cell growth at 0.05 uM by SRB assay; details: read-out: Activity
UACC-257 = assay: Cytotoxicity against human UACC257 cells assessed as cell growth at 5 uM by SRB assay; details: read-out: Activity
NCI-H322M [7] = assay: Cytotoxicity against human NCI-H322M cells assessed as cell growth at 0.05 uM by SRB assay; details: read-out: Activity
A549 [8] = assay: Cytotoxicity against human A549/ATCC cells assessed as cell growth at 5 uM by SRB assay; details: read-out: Activity
[9] = Cytotoxicity against human NCI-ADR-RES cells assessed as cell growth at 0.005 uM by SRB assay; details: read-out: Activity
NCI-H460 = assay: Cytotoxicity against human NCI-H460 cells assessed as cell growth at 0.5 uM by SRB assay; details: read-out: Activity
A549 [10] = assay: Cytotoxicity against human A549/ATCC cells assessed as cell growth at 0.005 uM by SRB assay; details: read-out: Activity
HCT-15 = assay: Cytotoxicity against human HCT15 cells assessed as cell growth at 0.005 uM by SRB assay; details: read-out: Activity; summary of the method: as §1
SNB-19 = assay: Cytotoxicity against human SNB19 cells assessed as cell growth at 0.005 uM by SRB assay; details: read-out: Activity
HCT-116 = assay: Cytotoxicity against human HCT116 cells by SRB assay; summary of the method: as §1
CCRF-CEM = assay: Cytotoxicity against human CCRF-CEM cells assessed as cell growth at 0.005 uM by SRB assay; details: read-out: Activity
MDA-MB-468 = assay: Cytotoxicity against human MDA-MB-468 cells assessed as cell growth at 0.05 uM by SRB assay; details: read-out: Activity
NCI-H322M [11] = assay: Cytotoxicity against human NCI-H322M cells assessed as cell growth at 5 uM by SRB assay; details: read-out: Activity
[12] = Cytotoxicity against human Hs578T cells by SRB assay; details: Hs-578T; summary of the method: as §1
MCF7 = assay: Cytotoxicity against human MCF7 cells assessed as cell growth at 50 uM by SRB assay; details: read-out: Activity
A549 [13] = assay: Cytotoxicity against human A549/ATCC cells assessed as cell growth at 0.5 uM by SRB assay; details: read-out: Activity
MOLT-4 = assay: Cytotoxicity against human MOLT4 cells assessed as cell growth at 50 uM by SRB assay; details: read-out: Activity
LOX IMVI = assay: Cytotoxicity against human LOXIMVI cells assessed as cell growth at 0.05 uM by SRB assay; details: read-out: Activity
NCI-H322M [14] = assay: Cytotoxicity against human NCI-H322M cells assessed as cell growth at 0.5 uM by SRB assay; details: read-out: Activity
SR = assay: Cytotoxicity against human SR cells assessed as cell growth at 50 uM by SRB assay; details: read-out: Activity
OVCAR-4 = assay: Cytotoxicity against human OVCAR4 cells assessed as cell growth at 0.005 uM by SRB assay; details: read-out: Activity
UO-31 [15] = assay: Cytotoxicity against human UO31 cells assessed as cell growth at 5 uM by SRB assay; details: read-out: Activity
M14 [16] = assay: Cytotoxicity against human M14 cells assessed as cell growth at 50 uM by SRB assay; details: read-out: Activity
M14 [17] = assay: Cytotoxicity against human M14 cells assessed as cell growth at 0.5 uM by SRB assay; details: read-out: Activity
SK-MEL-28 = assay: Cytotoxicity against human SK-MEL-28 cells by SRB assay; summary of the method: as §2
OVCAR-8 = assay: Cytotoxicity against human OVCAR8 cells assessed as cell growth at 0.5 uM by SRB assay; details: read-out: Activity
SW-620 [18] = assay: Cytotoxicity against human SW620 cells by SRB assay; summary of the method: as §2
SK-MEL-5 = assay: Cytotoxicity against human SK-MEL-5 cells by SRB assay; summary of the method: as §2
TK-10 [19] = assay: Cytotoxicity against human TK10 cells assessed as cell growth at 0.05 uM by SRB assay; details: read-out: Activity
[20] = read-out: LC50 (the source's name)
[21] = read-out: pLC50 (the source's name) (converted)

## COc1cc([C@@H]2c3cc4c(cc3[C@@H](NC(=O)CN3CCN(CCCCCCN5CCN(CC(=O)N[C@@H]6c7cc8c(cc7[C@@H](c7cc(OC)c(O)c(OC)c7)[C@H]7C(=O)OC[C@@H]76)OCO8)CC5)CC3)[C@H]3COC(=O)[C@H]23)OCO4)cc(OC)c1O
HL-60(TB) [1]
  growth at 0.5 µM: 60%
A498
  growth at 0.005 µM: 82%
UO-31 [2]
  growth at 0.005 µM: 94%
HOP-92
  growth at 5 µM: 30%
NCI-H226
  growth at 50 µM: -2%
TK-10 [3]
  growth at 0.5 µM: 89%
CAKI-1
  growth at 50 µM: 57%
HL-60(TB) [4]; read-out: GI50
  GI50: 0.772 µM
HL-60(TB) [4]; [20]
  CC50: > 50 µM
HL-60(TB) [4]; read-out: TGI
  TGI: 33.8 µM
HL-60(TB) [4]; read-out: pGI50 (converted)
  GI50: 0.776 µM
HL-60(TB) [4]; [21]
  CC50: > 50.1 µM
HL-60(TB) [4]; read-out: pTGI (converted)
  TGI: 33.9 µM
NCI-H522; read-out: GI50
  GI50: 5.13 µM
NCI-H522; [20]
  CC50: > 50 µM
NCI-H522; read-out: TGI
  TGI: 28.8 µM
NCI-H522; read-out: pGI50 (converted)
  GI50: 5.13 µM
NCI-H522; [21]
  CC50: > 50.1 µM
NCI-H522; read-out: pTGI (converted)
  TGI: 28.8 µM
M14 [5]
  growth at 0.005 µM: 89%
SW-620 [6]
  growth at 0.5 µM: 63%
SK-OV-3
  growth at 0.5 µM: 97%
SF-539
  growth at 0.05 µM: 96%
BT-549
  growth at 0.05 µM: 87%
UACC-257
  growth at 5 µM: 62%
NCI-H322M [7]
  growth at 0.05 µM: 105%
A549 [8]
  growth at 5 µM: 35%
[9]
  growth at 0.005 µM: 104%
NCI-H460
  growth at 0.5 µM: 35%
A549 [10]
  growth at 0.005 µM: 99%
HCT-15
  growth at 0.005 µM: 90%
SNB-19
  growth at 0.005 µM: 97%
HCT-116; read-out: GI50
  GI50: 1.63 µM
HCT-116; [20]
  CC50: > 50 µM
HCT-116; read-out: TGI
  TGI: > 50 µM
HCT-116; read-out: pGI50 (converted)
  GI50: 1.62 µM
HCT-116; [21]
  CC50: > 50.1 µM
HCT-116; read-out: pTGI (converted)
  TGI: > 50.1 µM
CCRF-CEM
  growth at 0.005 µM: 102%
MDA-MB-468
  growth at 0.05 µM: 89%
NCI-H322M [11]
  growth at 5 µM: 99%
[12]; read-out: GI50
  GI50: 8.93 µM
[12]; [20]
  CC50: > 50 µM
[12]; read-out: TGI
  TGI: > 50 µM
[12]; read-out: pGI50 (converted)
  GI50: 8.91 µM
[12]; [21]
  CC50: > 50.1 µM
[12]; read-out: pTGI (converted)
  TGI: > 50.1 µM
MCF7
  growth at 50 µM: 7%
A549 [13]
  growth at 0.5 µM: 56%
MOLT-4
  growth at 50 µM: 5%
LOX IMVI
  growth at 0.05 µM: 88%
NCI-H322M [14]
  growth at 0.5 µM: 93%
SR
  growth at 50 µM: 1%
OVCAR-4
  growth at 0.005 µM: 85%
UO-31 [15]
  growth at 5 µM: 89%
M14 [16]
  growth at 50 µM: -19%
M14 [17]
  growth at 0.5 µM: 79%
SK-MEL-28; read-out: GI50
  GI50: 6.52 µM
SK-MEL-28; [20]
  CC50: > 50 µM
SK-MEL-28; read-out: TGI
  TGI: > 50 µM
SK-MEL-28; read-out: pGI50 (converted)
  GI50: 6.46 µM
SK-MEL-28; [21]
  CC50: > 50.1 µM
SK-MEL-28; read-out: pTGI (converted)
  TGI: > 50.1 µM
OVCAR-8
  growth at 0.5 µM: 111%
SW-620 [18]; read-out: GI50
  GI50: 1.6 µM
SW-620 [18]; [20]
  CC50: > 50 µM
SW-620 [18]; read-out: TGI
  TGI: > 50 µM
SW-620 [18]; read-out: pGI50 (converted)
  GI50: 1.58 µM
SW-620 [18]; [21]
  CC50: > 50.1 µM
SW-620 [18]; read-out: pTGI (converted)
  TGI: > 50.1 µM
SK-MEL-5; read-out: GI50
  GI50: 6.93 µM
SK-MEL-5; [20]
  CC50: > 50 µM
SK-MEL-5; read-out: TGI
  TGI: > 50 µM
SK-MEL-5; read-out: pGI50 (converted)
  GI50: 6.92 µM
SK-MEL-5; [21]
  CC50: > 50.1 µM
SK-MEL-5; read-out: pTGI (converted)
  TGI: > 50.1 µM
TK-10 [19]
  growth at 0.05 µM: 98%
